Test results as given in ChEMBL document CHEMBL1127066, “Discovery and structure-activity relationship of a series of 1-carba-1-dethiacephems exhibiting activity against methicillin-resistant Staphylococcus aureus” (J Med Chem, 1993).
Converted amounts (≈) assume the structure as drawn.

Legend:
Staphylococcus aureus [1] = assay: In vitro antimicrobial activity against Staphylococcus aureus X400 strain; assay type: functional
Staphylococcus aureus [2] = assay: In vitro antimicrobial activity against Staphylococcus aureus S13E strain; assay type: functional
Pseudomonas aeruginosa [3] = assay: Antimicrobial activity against Pseudomonas PS18 strain; assay type: functional
Enterobacter cloacae = assay: In vitro evaluation of antimicrobial activity against Enterobacter cloacae EB5 strain; assay type: functional
Escherichia coli = assay: In vitro evaluation of antimicrobial activity against Escherichia coli EC14 strain; assay type: functional
[4] = test system: Staphylococcus epidermidis; assay: In vitro antimicrobial activity against Staphylococcus epidermidis 270 strain; assay type: functional
Streptococcus pneumoniae = assay: In vitro antimicrobial activity against Streptococcus pneumoniae PARK strain; assay type: functional
Haemophilus influenzae = assay: In vitro antimicrobial activity against Haemophilus influenzae C.L. strain; assay type: functional
[5] = test system: Staphylococcus epidermidis; assay: In vitro antimicrobial activity against Staphylococcus epidermidis 222 strain; assay type: functional
Pseudomonas aeruginosa [6] = assay: In vitro antimicrobial activity against Pseudomonas X239 strain; assay type: functional
Staphylococcus aureus [7] = assay: In vitro antimicrobial activity against Staphylococcus aureus X1.1 strain; assay type: functional
Klebsiella = assay: In vitro antimicrobial activity against Klebsiella X26 strain; assay type: functional
Rattus norvegicus = species: Rattus norvegicus; assay: In vitro plasma protein binding was evaluated using Sprauge-Dawley rat at 20 ug/mL; assay type: ADME
Outline: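 Binding was measured by ultrafiltration (Centrifree micropartition) in pooled plasma (ICR mouse, Sprague–Dawley rat, rhesus monkey or human) at a drug concentration of 20 μg/mL.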

[8] = Tested against penicillin binding protein 2a (PBP2a) enzyme.
Staphylococcus aureus [9] = assay: Minimum inhibitory concentration against sensitive strain of Staphylococcus aureus 446 in 4% of NaCl; assay type: functional
Staphylococcus aureus [10] = assay: Minimum inhibitory concentration against heteroresistant strain of Staphylococcus aureus 430 in the absence of NaCl; assay type: functional
Staphylococcus aureus [11] = assay: Minimum inhibitory concentration against heteroresistant strain of Staphylococcus aureus 430 in 4% of NaCl; assay type: functional
Staphylococcus aureus [12] = assay: Minimum inhibitory concentration against homoresistant strain of Staphylococcus aureus 447 in 4% of NaCl; assay type: functional
Staphylococcus aureus [13] = assay: Minimum inhibitory concentration against methicillin-resistant Staphylococcus aureus 430 (MRSA) in vitro using trypticase soy broth (TSB) with 4% NaCl; assay type: functional
Staphylococcus aureus [14] = assay: Minimum inhibitory concentration against methicillin-resistant Staphylococcus aureus 430 (MRSA) in vitro using trypticase soy broth (TSB); assay type: functional
Staphylococcus aureus [15] = assay: Minimum inhibitory concentration against homoresistant strain of Staphylococcus aureus 447 in the absence of NaCl; assay type: functional
Staphylococcus aureus [16] = assay: Minimum inhibitory concentration against sensitive strain of Staphylococcus aureus 446 in the absence of NaCl; assay type: functional

SMILES	MIC (Staphylococcus aureus [1])	MIC (Staphylococcus aureus [2])	MIC (Pseudomonas aeruginosa [3])	MIC (Enterobacter cloacae)	MIC (Escherichia coli)	MIC [4]	MIC (Streptococcus pneumoniae)	MIC (Haemophilus influenzae)	MIC [5]	MIC (Pseudomonas aeruginosa [6])	MIC (Staphylococcus aureus [7])	MIC (Klebsiella)	also measured
Nc1nc(/C(=N\OCCF)C(=O)N[C@@H]2C(=O)N3C(C(=O)[O-])=C(Sc4nc5cncnc5s4)CC[C@H]23)cs1.[Na+]	16 µg/mL	8 µg/mL	128 µg/mL	2 µg/mL	0.25 µg/mL	2 µg/mL	< 0.008 µg/mL	0.03 µg/mL	0.5 µg/mL	128 µg/mL	0.125 µg/mL	0.03 µg/mL	–
Nc1nc(/C(=N\OCCF)C(=O)N[C@@H]2C(=O)N3C(C(=O)[O-])=C(Sc4nc5ccncc5s4)CC[C@H]23)cs1.[Na+]	8 µg/mL	4 µg/mL	64 µg/mL	2 µg/mL	0.25 µg/mL	2 µg/mL	< 0.008 µg/mL	0.015 µg/mL	0.5 µg/mL	> 128 µg/mL	0.125 µg/mL	0.06 µg/mL	–
Nc1nc(/C(=N\OCCF)C(=O)N[C@@H]2C(=O)N3C(C(=O)[O-])=C(Sc4nc5cc(Cl)ccc5s4)CC[C@H]23)cs1.[Na+]	8 µg/mL	4 µg/mL	64 µg/mL	2 µg/mL	0.25 µg/mL	0.5 µg/mL	< 0.008 µg/mL	0.06 µg/mL	0.5 µg/mL	> 128 µg/mL	0.125 µg/mL	0.06 µg/mL	–
CCOC(=O)c1csc(SC2=C(C(=O)[O-])N3C(=O)[C@@H](NC(=O)/C(=N/OCCF)c4csc(N)n4)[C@H]3CC2)n1.[Na+]	32 µg/mL	16 µg/mL	128 µg/mL	4 µg/mL	0.5 µg/mL	2 µg/mL	< 0.008 µg/mL	0.06 µg/mL	2 µg/mL	> 128 µg/mL	1 µg/mL	0.06 µg/mL	–
Cn1c(SC2=C(C(=O)[O-])N3C(=O)[C@@H](NC(=O)/C(=N/OCCF)c4csc(N)n4)[C@H]3CC2)n[nH]c(=O)c1=O.[Na+]	128 µg/mL	64 µg/mL	32 µg/mL	0.5 µg/mL	0.06 µg/mL	8 µg/mL	0.015 µg/mL	0.03 µg/mL	2 µg/mL	32 µg/mL	0.5 µg/mL	0.06 µg/mL	–
Nc1nc(/C(=N\OCCF)C(=O)N[C@@H]2C(=O)N3C(C(=O)[O-])=C(Sc4nc(-c5ccccn5)cs4)CC[C@H]23)cs1.[Na+]	32 µg/mL	16 µg/mL	64 µg/mL	2 µg/mL	0.5 µg/mL	2 µg/mL	< 0.008 µg/mL	0.03 µg/mL	0.5 µg/mL	32 µg/mL	0.25 µg/mL	0.03 µg/mL	–
Nc1nc(/C(=N\OCCF)C(=O)N[C@@H]2C(=O)N3C(C(=O)[O-])=C(Sc4nccs4)CC[C@H]23)cs1.[Na+]	64 µg/mL	16 µg/mL	32 µg/mL	1 µg/mL	0.125 µg/mL	4 µg/mL	< 0.008 µg/mL	< 0.008 µg/mL	0.5 µg/mL	128 µg/mL	0.25 µg/mL	< 0.008 µg/mL	–
CO/N=C(\C(=O)N[C@@H]1C(=O)N2C(C(=O)O)=C(COC(C)=O)CS[C@H]12)c1csc(N)n1 [CEFOTAXIME]	64 µg/mL (≈ 141 µM)	8 µg/mL (≈ 17.6 µM)	16 µg/mL (≈ 35.1 µM)	0.25 µg/mL (≈ 0.549 µM)	0.03 µg/mL (≈ 0.0659 µM)	8 µg/mL (≈ 17.6 µM)	0.015 µg/mL (≈ 0.0329 µM)	0.015 µg/mL (≈ 0.0329 µM)	2 µg/mL (≈ 4.39 µM)	8 µg/mL (≈ 17.6 µM)	2 µg/mL (≈ 4.39 µM)	< 0.008 µg/mL	Bound (Rattus norvegicus): 88.5%
COc1cccc(OC)c1C(=O)N[C@@H]1C(=O)N2[C@@H]1SC(C)(C)[C@@H]2C(=O)O [METHICILLIN]	64 µg/mL (≈ 168 µM)	8 µg/mL (≈ 21 µM)	> 128 µg/mL	> 128 µg/mL	> 128 µg/mL	4 µg/mL (≈ 10.5 µM)	0.5 µg/mL (≈ 1.31 µM)	4 µg/mL (≈ 10.5 µM)	4 µg/mL (≈ 10.5 µM)	> 128 µg/mL	2 µg/mL (≈ 5.26 µM)	32 µg/mL (≈ 84.1 µM)	IC50 [8]: 456 µg/mL (≈ 1200 µM); MIC (Staphylococcus aureus [9]): 1 µg/mL (≈ 2.63 µM); MIC (Staphylococcus aureus [10]): 8 µg/mL (≈ 21 µM); MIC (Staphylococcus aureus [11]): 256 µg/mL (≈ 673 µM); MIC (Staphylococcus aureus [12]): > 512 µg/mL; MIC (Staphylococcus aureus [13]): 256 µg/mL (≈ 673 µM); MIC (Staphylococcus aureus [14]): 8 µg/mL (≈ 21 µM); MIC (Staphylococcus aureus [15]): > 512 µg/mL; MIC (Staphylococcus aureus [16]): 1 µg/mL (≈ 2.63 µM)
CCOc1ccc2ccccc2c1C(=O)N[C@@H]1C(=O)N2[C@@H]1SC(C)(C)[C@@H]2C(=O)O [NAFCILLIN]	–	–	–	–	–	–	–	–	–	–	–	–	IC50 [8]: 200 µg/mL (≈ 483 µM); MIC (Staphylococcus aureus [9]): 0.25 µg/mL (≈ 0.603 µM); MIC (Staphylococcus aureus [10]): 1 µg/mL (≈ 2.41 µM); MIC (Staphylococcus aureus [11]): 64 µg/mL (≈ 154 µM); MIC (Staphylococcus aureus [12]): 128 µg/mL (≈ 309 µM); MIC (Staphylococcus aureus [13]): 32 µg/mL (≈ 77.2 µM); MIC (Staphylococcus aureus [14]): 0.25 µg/mL (≈ 0.603 µM); MIC (Staphylococcus aureus [15]): 128 µg/mL (≈ 309 µM); MIC (Staphylococcus aureus [16]): 0.25 µg/mL (≈ 0.603 µM)
